Source: PubChem
FGF22 binding – shifts melting point of recombinant human FGF22; actives 1.5% (n = 340,000); recombinant FGF22 thermal shift, SYPRO orange fluorescence; percent of sucrose octasulfate shift, DMSO zero; Q9HCT0; activity (Tm shift, normalised), % at 9.99 µM;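 active = mean Tm shift, scaled 0 neutral to 100 positive control, at about 1.3% or above, every replicate too, limit read from the data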
SIRT5 inh – sirtuin-5 (human) deacylase inhibition; Q9NXA8; Purified SirT5, succinyl-peptide AMC, trypsin-coupled fluorescence; inhibition, % at 15 µM; actives 1.1% (n = 330,000); in the data active = inhibition above about 15%
E-sel inducer – E-selectin induction on HUVECs; activation, % at 7.58 µM; P16581; HUVEC E-selectin immunofluorescence imaging; normalized: neutral wells 0, TNF-alpha wells 100; AID 686992; actives 0.37% (n = 260,000);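 active = mean E-selectin-positive cell signal at least 10% of the positive control, reached in at least 60% of replicates, without over 20% cell loss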
Target sequence (P16581 whole entry, looked up): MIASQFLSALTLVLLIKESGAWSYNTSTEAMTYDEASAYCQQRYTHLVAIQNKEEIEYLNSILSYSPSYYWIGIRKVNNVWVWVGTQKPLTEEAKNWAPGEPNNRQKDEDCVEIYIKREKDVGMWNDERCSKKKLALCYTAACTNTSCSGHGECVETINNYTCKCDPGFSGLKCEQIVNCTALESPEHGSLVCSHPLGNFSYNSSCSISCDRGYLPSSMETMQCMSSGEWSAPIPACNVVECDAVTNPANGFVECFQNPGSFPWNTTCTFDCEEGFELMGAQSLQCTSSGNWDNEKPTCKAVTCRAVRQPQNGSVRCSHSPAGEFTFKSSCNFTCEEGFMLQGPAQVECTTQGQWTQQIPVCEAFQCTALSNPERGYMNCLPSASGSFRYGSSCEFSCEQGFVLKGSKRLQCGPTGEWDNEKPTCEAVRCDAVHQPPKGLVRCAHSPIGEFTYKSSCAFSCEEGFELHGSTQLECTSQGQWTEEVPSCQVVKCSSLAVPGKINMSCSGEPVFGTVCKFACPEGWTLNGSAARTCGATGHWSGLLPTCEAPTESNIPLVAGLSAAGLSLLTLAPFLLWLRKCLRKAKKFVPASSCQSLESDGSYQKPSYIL
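Assay system: HUVEC primary endothelial cells. Input: 3,000 HUVEC seeded per well. Doses: one compound dose added by pin transfer. Read-out basis: % PE-positive cells. Benchmarks: TNF-alpha high, DMSO low. Detection: immunofluorescence imaging. Buffer or medium: EGM-2, gelatin.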
S100A4 MyoIIA – blocks human S100A4 binding to myosin IIA peptide; AID 652163; inhibition, % at 10.7 µM; actives 0.14% (n = 360,000); S100A4/TAMRA-MyoIIA peptide fluorescence polarization;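 active = mean inhibition of at least 70% across replicates, with every replicate also reaching that level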
Target sequence (P26447 whole entry, looked up): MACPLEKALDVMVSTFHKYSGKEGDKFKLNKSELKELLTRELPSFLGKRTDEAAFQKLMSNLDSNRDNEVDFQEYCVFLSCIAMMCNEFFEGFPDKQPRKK
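Test system: S100A4 monomer protein; Medium: HEPES pH 7.2 with CaCl2, KCl, NaCl, DTT, Triton; Probe or stimulus: TAMRA-labelled myosin IIA heavy-chain peptide probe, 5 nM; Doses: one dose per compound; Times: polarization read 5 min after assay mix addition, stable 5–60 min; Benchmarks: neutral control DMSO, positive control TFP.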
miR-122 sensor – blocks miR-122 activity in Huh7 sensor cells | actives 0.3% (n = 340,000) | Huh7 miR-122 Renilla luciferase sensor, 48 h; neutral wells = 0, positive control = 100 | activation (reporter increase), % at 12.5 µM | AID 602342;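 active = mean replicate activation score at least 90 and every replicate individually at or above 90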;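 note: higher luciferase means less miR-122 activity so hits act as miR-122 inhibitors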
Starred values were filed as active, the others as inactive; nt = no result shown; ! = repeats disagree; [ ] = dose if it differs, or a comment. Compounds with a hit are over-represented: about 2.5% of the library has one in this group of screens.

SMILES	FGF22 binding	SIRT5 inh	E-sel inducer	S100A4 MyoIIA	miR-122 sensor
CC(C)NC(=O)N(C)C[C@@H]1OCCCC[C@H](C)Oc2ccc(NS(=O)(=O)c3cn(C)cn3)cc2C(=O)N([C@H](C)CO)C[C@@H]1C	0.1	-1.4	nt	-34.7	0.4[16.7 µM]
Cc1noc(C)c1NC(=O)N1C[C@H](O)COC[C@H]2O[C@H](CC(=O)NCC3CCCCC3)CC[C@@H]21	0.1	-2.3	0.2	-7.9	-0.9[16.7 µM]
O=C(C[C@@H]1C[C@@H]2c3cc(NC(=O)Nc4ccccc4)ccc3O[C@@H]2[C@H](CO)O1)NC1CCCCC1	0.0	nt	1.5	-10.8	-1.4[16.7 µM]
CCOc1ccc(NC(=O)Cn2c(=O)n(CC3CCCO3)c(=O)c3ccccc32)cc1 (centres undefined)	-0.1	15.4*	0.1	-2.2	-1.6
CCn1c(SCC(N)=O)nc2cc(S(=O)(=O)N3CCOCC3)ccc21	-0.3	0.2	-1.8	-1.4	nt
O=C(Nc1ccc2c(c1)OCCO2)C1CCN(S(=O)(=O)c2ccccc2)CC1	0.3	-5.7	-0.7	-12.1	177.1*
C[C@H]1CCCCO[C@H](CN(C)C(=O)CCCN(C)C)[C@@H](C)CN([C@@H](C)CO)C(=O)c2cc(NC(=O)Nc3cccc4ccccc34)ccc2O1	-1.1	0.3	0.5	9.4	-10.2[16.7 µM]
Nc1nc2ccccc2n1C(=O)c1ccccc1	43.0*	-0.1	-0.1	3.4	nt
CC(C)N1CCC(N2CCN(CCCc3ccccc3)CC2CCO)CC1 (centres undefined)	0.2	-3.3	nt	-18.1	3.7
C[C@@H]1CN([C@H](C)CO)C(=O)c2cc(NC(=O)Nc3ccc(C(F)(F)F)cc3)ccc2O[C@@H](C)CCCCO[C@H]1CN(C)C(=O)Nc1ccc(F)cc1	1.4*	0.5	0.4	-5.6	-3.5[16.7 µM]
O=C(CSc1nnc(NC(=O)c2ccccc2F)s1)NC1CCCC1	-0.3	0.3	nt	24.5	-4.4
COc1ccc(OC)c(NC(=O)C2CCN(C(=O)c3cccs3)CC2)c1	0.1	22.1*	-6.8	2.6	nt
C[C@@H]1CCCCO[C@H](CN(C)C(=O)CCCN(C)C)[C@@H](C)CN([C@@H](C)CO)C(=O)c2cc(NC(=O)Nc3cccc4ccccc34)ccc2O1	0.0	17.6*	-0.3	2.0	1.3[16.7 µM]
O=C(C[C@H]1CC[C@@H]2[C@H](COC[C@H](O)CN2C(=O)c2ccccc2)O1)N1CCOCC1	-0.1	0.0	0.0	-6.8	2.0[16.7 µM]
Cc1noc(C)c1S(=O)(=O)Nc1ccc2c(c1)C(=O)N([C@H](C)CO)C[C@@H](C)[C@H](CN(C)Cc1ccc(Cl)c(Cl)c1)OCCCC[C@@H](C)O2	1.0	17.0*	-0.3	-15.8	-10.8[16.7 µM]
C[C@H](CO)N1C[C@H](C)[C@@H](CN(C)C(=O)NC2CCCCC2)Oc2ccc(NS(=O)(=O)c3ccc(F)cc3)cc2CC1=O	-0.1	-1.8	-0.1	0.8	-1.1[16.7 µM]
COc1ccc(NC(=O)N(C)C[C@@H]2OCCCC[C@@H](C)Oc3ccc(NC(=O)Nc4ccc5c(c4)OCO5)cc3C(=O)N([C@H](C)CO)C[C@H]2C)cc1	-0.6	15.2*	0.0	-8.6	-3.2[16.7 µM]
O=C(C[C@H]1C[C@@H]2c3cc(NC(=O)C4CCOCC4)ccc3O[C@@H]2[C@H](CO)O1)NCCN1CCCCC1	-0.5	0.4	-0.1	114.9*	34.4[16.7 µM]
Cc1noc(C)c1NC(=O)Nc1ccc2c(c1)C(=O)N([C@H](C)CO)C[C@H](C)[C@@H](CN(C)C(=O)Nc1ccc(C(F)(F)F)cc1)OCCCC[C@H](C)O2	0.1	21.4*	-0.3	39.0	7.4[16.7 µM]
Cc1ccccc1S(=O)(=O)NC1OC(=O)C(Oc2ccccc2)=C1Br (centres undefined)	43.0*	-6.2	nt	-0.1	16.9
O=C(C[C@@H]1C=C[C@@H](NC(=O)Cc2ccccn2)[C@H](CO)O1)NCCCN1CCOCC1	0.0	4.5	0.1	7.0	nt
Cc1cc(=O)oc2cc(OC(=O)c3cncc(Br)c3)ccc12	43.9*	-20.4	5.6	-2.4	nt
O=C(Nc1cccc(C(=O)O)c1)/C(=C/c1ccc([N+](=O)[O-])cc1)NC(=O)c1ccccc1	0.3	2.3	4.5	8.5	nt
O=S(=O)(Cc1ccccc1)N1CCCCN2[C@@H](CO)[C@@H](c3ccc(-c4ccccc4)cc3)[C@@H]2C1	-0.1	0.1	-0.2	-0.7	3.9[16.7 µM]
COc1ccc(S(=O)(=O)N(C)C[C@H]2OCCCC[C@H](C)Oc3ccc(NC(=O)CCC(F)(F)F)cc3C(=O)N([C@H](C)CO)C[C@@H]2C)cc1	0.7	5.0	0.3	-23.5	-6.6[16.7 µM]
SMILES	FGF22 binding	SIRT5 inh	E-sel inducer	S100A4 MyoIIA	miR-122 sensor
CC1CCCCC12NC(=O)N(CC(=O)Nc1ccc(S(=O)(=O)N3CCOCC3)cc1)C2=O (centres undefined)	nt	nt	nt	nt	0.3
COc1ccc(S(=O)(=O)N(C)C[C@@H]2OCCCC[C@H](C)Oc3ccc(NS(=O)(=O)c4ccc(F)cc4)cc3C(=O)N([C@@H](C)CO)C[C@H]2C)cc1	0.2	17.4*	-0.2	-1.4	1.4[16.7 µM]
CC1=NCCN1CCNC(=O)Nc1cc(C)cc(C)c1	-0.3	21.4*	nt	-2.3	-6.0
Cc1cc(C)c(C(=O)OCC(=O)NC(=O)c2ccccc2)c(C)c1	-0.4	-2.9	nt	0.5	nt
CC(C)C#Cc1cnc2c(c1)C(=O)N([C@@H](C)CO)C[C@H](C)[C@H](CN(C)C(=O)CCN1CCCCC1)O2	-0.4	9.6	0.1	29.6	7.9[16.7 µM]
C/C=C/c1ccc2c(c1)O[C@H](CN(C)C(=O)NC1CCCCC1)[C@H](C)CN([C@H](C)CO)S2(=O)=O	-0.1	6.7	-0.3	-1.9	-12.4[16.7 µM]
Cc1ccc(S(=O)(=O)Nc2ccc3c(c2)C(=O)N([C@H](C)CO)C[C@@H](C)[C@@H](CN(C)S(=O)(=O)c2ccc(Cl)cc2)OCCCC[C@@H](C)O3)cc1	25.0*	nt	0.4	nt	-16.5[16.7 µM]
CCCc1nn2c(-c3ccccc3)nnc2o1	43.1*	nt	0.3	-13.4	1.2
C[C@H](CO)N1C[C@H](C)[C@H](CN(C)S(=O)(=O)c2ccccc2)OCCCC[C@H](C)Oc2ccc(NS(=O)(=O)c3ccc(F)cc3)cc2C1=O	-0.9	4.4	-0.2	17.6	-5.1[16.7 µM]
O=C(N/C(=C\c1ccc([N+](=O)[O-])cc1)C(=O)N1CCCCC1)c1ccccc1	42.8	16.1*	nt	-0.4	62.6
COc1ccc(/C=C/C(=O)c2ccc3c(c2)OCO3)c(OC)c1	0.3	-3.6	0.0	-7.5	144.6*
COc1ccccc1NS(=O)(=O)c1cccc(C(=O)NCC(c2ccccc2OC)N2CCCC2)c1 (centres undefined)	-0.2	15.4*	nt	0.8	-5.0
S=c1nc2[nH]c3ccccc3c2n[nH]1	0.0	0.1	1.3	10.3	7.3
COc1ccccc1-c1cnc2c(c1)C(=O)N([C@@H](C)CO)C[C@@H](C)[C@@H](CN(C)C(=O)c1ccncc1)O2	-0.1	1.6	4.5	14.1	-5.6[16.7 µM]
CO[C@H]1CN(C)C(=O)c2cc(NC(=O)c3ccccc3F)ccc2OC[C@H](C)NC[C@H]1C	-0.4	-0.8	-0.2	41.0	nt
COc1ccc(CNC(=O)C(c2ccco2)N(C(=O)c2csnn2)c2cccc(C)c2C)cc1 (centres undefined)	nt	nt	nt	nt	97.4*
